# CHO parental Ca = counter-screen: ATP calcium response change in parental CHO cells; inhibition, % at 5.6 µM; parental CHO-K1, ATP-induced calcium, Fluo-8 fluorescence; actives 0.63% (n = 330,000);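 active = inhibition above that plate's mean sample inhibition plus 3 SD, cut at about 26% in these data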
#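 Test system: untransfected parental CHO cell line. Compound: one dose, 5.6 µM nominal. Detection: intracellular calcium via Fluo-8 no-wash fluorescent dye. Measure: % inhibition. Benchmarks: ATP-challenged DMSO wells low, unchallenged DMSO wells high.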
# OX1R antag-1 = human HCRTR1 antagonism. inhibition, % at 5 µM. actives 0.43% (n = 330,000). CHO/OX1R cells, Fluo-8 calcium fluorescence, orexin A;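 active = inhibition above its plate's threshold, mean inhibition of all tested compounds on the plate plus 3 SD, cut at about 37% in these data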
# OX1R antag-2 = OX1R (human) antagonism. O43613. OX1R-expressing cells, FRET antagonist read-out. inhibition, % at 6.6 µM. actives 1.8% (n = 330,000); in the data active = inhibition mostly above about 38%, no sharp cut-off; inactive = mostly below about 40%
# GPR7 antagonist = blocks human GPR7 receptor signaling; P48145; GPR7-expressing cells, fluorescence antagonist assay; inhibition, % at 4.4 µM; actives 1.1% (n = 290,000); in the data active = inhibition above about 16%, passing the limit was not always enough;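 note: cells stimulated with the agonist NPW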
# TAAR1 ag = human TAAR1 agonism; Q96RJ0; CHO RD-HGA16 TAAR1, Fluo-8 calcium fluorescence; vehicle wells 0%, saturating PEA agonist 100%; activation, % at 3 µM; actives 0.99% (n = 360,000);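 active = activation above the mean activation of all test compounds in the run plus 3 SD, cut at about 38% in these data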
# Target sequence (Q96RJ0 whole entry, looked up): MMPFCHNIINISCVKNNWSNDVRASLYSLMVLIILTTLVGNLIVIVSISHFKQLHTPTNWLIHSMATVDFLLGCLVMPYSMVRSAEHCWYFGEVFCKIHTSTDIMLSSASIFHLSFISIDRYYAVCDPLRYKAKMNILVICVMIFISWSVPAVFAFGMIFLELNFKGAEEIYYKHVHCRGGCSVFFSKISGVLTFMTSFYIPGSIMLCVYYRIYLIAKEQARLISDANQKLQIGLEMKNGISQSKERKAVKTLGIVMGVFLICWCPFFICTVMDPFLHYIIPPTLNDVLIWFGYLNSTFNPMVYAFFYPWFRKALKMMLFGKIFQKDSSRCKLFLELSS
#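 Assay system: CHO-derived RD-HGA16 cells with stable Gα16 and human TAAR1; timing: 17-24 h seeding, 75 min 37 °C dye, 30 min RT; read-out: % activation from peak over basal fluorescence ratio, DMSO-to-PEA scaled; measured by: kinetic Fluo-8 calcium fluorescence; benchmarks: low control DMSO, high control PEA (EC100); doses: 3 µM single concentration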
# TAAR1 antag = human TAAR1 antagonism; actives 1.5% (n = 360,000); CHO RD-HGA16 TAAR1, Fluo-8 calcium fluorescence, antagonist; Q96RJ0; inhibition, % at 3 µM;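 active = inhibition above a per-plate cutoff, the mean inhibition of test compounds on that plate plus 3 SD, cut at about 49% in these data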
#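 Test system: CHO RD-HGA16 cells bearing hTAAR1 | Reagent: β-PEA, EC80 | Compound dosing: 3 µM, single point | Schedule: Dye loading 75 min at 37 °C, then 30 min room temperature | Signal: Calcium fluorescence with Fluo-8 | Evaluation: Percent inhibition of PEA-evoked calcium signal, max/basal emission ratio | Control set: DMSO-only wells and EC80 β-PEA-stimulated wells | Repeats: Singlicate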
# Hits are given with their value; 0 = inactive; - = no result shown. Hits are enriched below; roughly 4.6% of the tested compounds scored in any of these assays.
SMILES,CHO parental Ca,OX1R antag-1,OX1R antag-2,GPR7 antagonist,TAAR1 ag,TAAR1 antag
Clc1ccc2[nH]cc(-c3nnnn3-c3ccc4ccccc4c3)c2c1,57,0,0,0,0,49
CN(C)c1cc(-c2ccc(Cl)cc2)oc(=O)c1Cl,0,0,0,0,0,0
N#Cc1ccc(C(=O)N2CCN(C(=O)C3CCCO3)CC2)cc1 (centres undefined),0,0,0,-,0,0
CCOc1ccc(NC(=O)C2CCN(S(=O)(=O)c3ccc4c(c3)C(C)(C)C(=O)N4C)CC2)cc1,0,0,0,0,0,0
NC(=O)C1CCN(C(=O)C2c3ccccc3C(=O)N3CCc4ccccc4C23)CC1 (centres undefined),0,0,0,0,0,0
Cc1cc(=O)n2nc(N3CCC(C(=O)NCc4cccc(Cl)c4)CC3)sc2n1,0,0,0,0,0,0
Cc1ccc(CNC(=O)c2cc3c(C)nc4ccccc4c3o2)cc1,0,0,57,0,0,0
O=C1CC2C(CCC23OCCO3)c2ccc3ccccc3c21 (centres undefined),-,-,-,-,0,0
O=[N+]([O-])c1ccc2c(OCc3nnc(-c4ccccc4Br)o3)ncnc2c1,0,0,49,0,0,0
CC(C)S(=O)(=O)c1csc(C(=O)Nc2ccc(F)cc2)c1N,0,0,0,0,0,0
Cc1ccc(NC(=O)N2CCc3ccccc3C2)cc1C,-,-,-,0,0,0
S=C(Nc1ccccc1)N1CCC(C2CCN(C(=S)Nc3ccccc3)CC2)CC1,0,0,0,19.3,-,-
O=[N+]([O-])c1ccc2nc(NN=Cc3ccc(O)cc3)sc2c1,-,-,-,-,0,51
CCc1ccc(NC(=O)c2ccc(F)c(S(=O)(=O)N(CC)c3ccccc3)c2)cc1,0,0,0,0,0,59
CCOc1ccc([C@@H]2CC=C(C(=O)O)[C@H](c3cccc(Cl)c3)N2S(=O)(=O)c2ccc(C)cc2)cc1,0,0,55,-,0,0
CN1CCN(c2cc(CNC[C@H]3O[C@@H](n4cnc5c(=O)[nH]c(N)nc54)[C@H](O)[C@@H]3O)ccc2F)CC1,-,-,-,-,0,0
Clc1ccc(COn2c(-c3ccccc3)nc3ccccc32)cc1,0,0,54,0,0,0
CCOC(=O)c1sc(NC(=O)Nc2cccc(Cl)c2)cc1C,33.9,0,47.0,0,0,0
N#C/C(=C/c1ccc(Sc2nc3ccccc3[nH]2)o1)c1cccc(F)c1,0,0,59,0,0,0
Cc1ccsc1C(=O)N1CCC1(C)C(=O)NS(=O)(=O)c1ccc(Br)cc1 (centres undefined),-,-,-,-,0,0
O=C(CSc1nc2ccc(Cl)cc2[nH]1)NC1CCCc2ccccc21 (centres undefined),0,0,73,0,0,0
Cc1nc(SCc2cccc(Oc3ccccc3)c2)n[nH]1,0,0,0,0,0,0
CCNC(=O)Cn1cc(C(F)(F)F)cc(Cl)c1=O,0,0,0,0,0,0
CNc1cc(CSC)nc(SCc2ccc(Cl)c(Cl)c2)n1,0,55.1,49.3,0,0,0
CCOc1ccc(OCCC(=O)OCC(=O)Nc2cc(S(=O)(=O)N3CCOCC3)ccc2C)cc1,0,0,0,-,0,0
SMILES,CHO parental Ca,OX1R antag-1,OX1R antag-2,GPR7 antagonist,TAAR1 ag,TAAR1 antag
O=[N+]([O-])c1cc(C=Nc2ccc3ccccc3c2)ccc1Br,0,0,64,0,0,0
Cc1cc(N)n(Cc2ccc(Cl)cc2)n1,0,0,39,0,0,0
Cc1ccc(NNC(=O)c2cc(C(C)(C)C)nn2Cc2ccccc2)cc1,0,0,0,0,0,0
CCOC(=O)C(=O)NCC(c1cccs1)S(=O)(=O)c1ccc(Cl)cc1 (centres undefined),0,0,0,0,0,0
O=c1[nH]nc(-c2ccc(NCCO)c([N+](=O)[O-])c2)c2ccccc12,0,0,41,0,0,0
N#Cc1cc([N+](=O)[O-])ccc1NC(=O)CSc1n[nH]c(=O)[nH]c1=O,0,0,44.9,-,0,0
CCn1c(SCC(=O)NCc2ccco2)nc2ccccc2c1=O,0,0,0,0,0,0
O=C1C(Nc2ccccc2)=C/C(=N/S(=O)(=O)c2cccs2)c2ccccc21,0,0,0,0,-,-
COc1ccc(C(CC(=O)O)c2ccc3c(c2)OCO3)cc1 (centres undefined),0,0,0,0,0,0
Cc1cccc(-c2c3c(=O)n(C)c(=O)n(C)c3cn2C(C)C)c1,0,0,0,0,0,0
CCOC(=O)N1CCN(C2=C(NS(=O)(=O)c3ccccc3)C(=O)c3ccccc3C2=O)CC1,0,0,67.6,0,0,0
Cc1nc2cc(NC(=O)Nc3cccc4ccccc34)ccc2n1C,0,0,0,0,0,0
COc1ccc(NC(=O)c2sc3nc(N4CCOCC4)c4c(c3c2N)CC(C(C)C)OC4)c(OC)c1 (centres undefined),0,0,0,0,0,0
Cc1cccc(-c2ncc(CN3CCN(CCC(C)C)C(CCO)C3)cn2)c1 (centres undefined),0,0,0,19,0,0
Cn1c2ccccc2c(=O)c2cc(NCCCN3CCOCC3)ccc21,0,0,59,-,0,0
CN(Cc1ccon1)Cc1cn(Cc2ccccc2)nc1-c1ccc2c(c1)OCO2,0,0,0,0,0,0
O=C(NCc1ccccc1)C1CCCN1S(=O)(=O)c1ccc(Cl)cc1 (centres undefined),0,0,0,0,0,0
O=C(NCCc1cccs1)C12CN(Cc3ccccc3)CC1C(c1cccc([N+](=O)[O-])c1)=NO2 (centres undefined),0,0,0,0,40,0
Cc1ccccc1S(=O)(=O)Oc1ccccc1C(=O)Oc1ccccc1,39,0,0,0,0,0
COc1ccc(Cn2c(SCc3cc(C)ccc3C)nc3cc(OC)c(OC)cc3c2=N)cc1,0,0,0,0,0,0
Cn1nc(C(C)(C)C)cc1C(=O)NCc1ccc(N2CCCC2=O)cc1,37,0,0,0,0,0
CCOC(=O)c1ccc(Nc2ncnc3ccccc23)cc1,0,0,0,0,0,0
CCOC(=O)N1CCN(C2=C(NS(=O)(=O)c3ccc(Br)cc3)C(=O)c3ccccc3C2=O)CC1,-,-,-,-,0,0
COc1ccc(C2c3[nH]c4ccccc4c3CCN2Cc2cccn2-c2ncccn2)cc1C (centres undefined),0,0,0,29.8,0,0
COc1ccc2nc(SCC(=O)NN)cc(C)c2c1,0,0,49,0,0,0
COc1ccc([N+](=O)[O-])c(S(=O)(=O)c2ccccc2)n1,0,0,0,20,0,0
Cc1ccccc1NC(=O)c1cc(S(=O)(=O)N2CCOCC2)ccc1F,0,0,46.7,0,0,0

# Source: PubChem BioAssay
